Measured values published in article PMC7115568 (European Journal of Medicinal Chemistry, 2014).
Entries after “also recorded” stand apart in the source; their conditions may differ.

What was measured:
[1] = test system: human prostate (PC-3) cancer cell line; test: In vitro cytotoxic studies; assay type: cell-based; settings: PC-3 cells; for Cytotoxicity % inhibition: 72 h, MTT; for Cytotoxicity against PC-3 cell line (in words): tested at 0.2, 2.0 and 20 μM
In short: (§1)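 PC-3 cells grown in DMEM with 10% FBS and plated in 96-well format. They were exposed to test compound over 20 μM–0.001 μM for 72 h. MTT was then added (stock 5 mg/ml in PBS) for 4 h. Plates were spun, supernatant removed and formazan dissolved in DMSO with 30 min shaking. A550 was read and percentage inhibition calculated.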

[2] = test system: Tritrichomonas foetus; test: In vitro protozoal parasite susceptibility assay; assay type: cell-based; settings: 24 h; for Average % inhibition at 50 μM (Tritrichomonas foetus): T. foetus strain D1, cells counted with hemacytometer; for inhibition at 50 µM: Tritrichomonas foetus, read-out: Average % inhibition at 50 μM (Tritrichomonas foetus)
In short: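 T. foetus strain D1 was screened in TYM Diamond's medium. Test compound was dissolved in DMSO and diluted into the medium. After 24 h exposure, parasites were counted with a hemacytometer.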

[3] = In vitro cytotoxic studies; assay type: cell-based, human; settings: human, PC-3 prostate cancer cells
In short: as §1

Row | Molecule | Cytotoxicity % inhibition ([1]; 0.2 μM) [%] | Cytotoxicity % inhibition ([1]; 2 μM) [%] | Cytotoxicity % inhibition ([1]; 20 μM) [%] | Average % inhibition at 50 μM (Tritrichomonas foetus) [2] [%] | cytotoxicity at 72 h, 0.2 µM [3] [%] | cytotoxicity at 72 h, 2 µM [3] [%] | cytotoxicity at 72 h, 20 µM [3] [%] | inhibition at 50 µM [2] [%] | Cytotoxicity against PC-3 cell line (in words) [1]
1 | 5-Methyl-1-(4-pyrrolidin-1-yl-but-2-ynyl)-1H-indole-2,3-dione [Compound 3m] | 6.8 | 10.5 | 2.4 | 31.8 |  |  |  |  | 
2 | O=C1C(=O)N(CC#CCN2CCCCC2)c2ccccc21 [Compound 3a, 1-(4-Piperadin-1-yl-but-2-ynyl)-1H-indole-2,3-dione] | 6.0 | 4.0 | 7.0 | 18.2 |  |  |  |  | 
3 | O=C1C(=O)N(CC#CCN2CCCC2)c2ccccc21 [Compound 3b, 1-(4-Pyrrolidin-1-yl-but-2-ynyl)-1H-indole-2,3-dione] |  |  |  |  | 7 | 7 | 3 | 10.6 | 
4 | O=C1C(=O)N(CC#CCN2CCOCC2)c2ccccc21 [Compound 3c, 1-(4-Morpholin-4-yl-but-2-ynyl)-1H-indole-2,3-dione] |  |  |  |  | 13.4 | 11.6 | 8.7 | 9.1 | 
5 | CCN(CC)CC#CCN1C(=O)C(=O)c2ccccc21 [Compound 3d, 1-(4-Diethylamino-but-2-ynyl)-1H-indole-2,3-dione] |  |  |  |  | 8 | 4.6 | 8 | 22.7 | 
6 | O=C1C(=O)N(CC#CCN2CCCCC2)c2ccc(Cl)cc21 [Compound 3e, 5-Chloro-1-(4-piperidin-1-yl-but-2-ynyl)-1H-indole-2,3-dione] |  |  |  |  | 11.1 | 10.7 | 18.7 | 3 | 
7 | O=C1C(=O)N(CC#CCN2CCCC2)c2ccc(Cl)cc21 [Compound 3f, 5-Chloro-1-(4-pyrrolidin-1-yl-but-2-ynyl)-1H-indole-2,3-dione] |  |  |  |  | 4.6 | 4.3 | 9.6 | 15.2 | 
8 | O=C1C(=O)N(CC#CCN2CCOCC2)c2ccc(Cl)cc21 [Compound 3g, 5-Chloro-1-(4-morpholin-4-yl-but-2-ynyl)-1H-indole-2,3-dione] |  |  |  |  | 0.8 | 4.3 | 3.4 | 22.7 | 
9 | CCN(CC)CC#CCN1C(=O)C(=O)c2cc(Cl)ccc21 [Compound 3h, 5-Chloro-1-(4-diethylamino-but-2-ynyl)-1H-indole-2,3-dione] |  |  |  |  | 4.8 | 5.6 | 6.4 | 42.4 | 
10 | O=C1C(=O)N(CC#CCN2CCCCC2)c2ccc(F)cc21 [Compound 3i, 5-Fluoro-1-(4-piperidin-1-yl-but-2-ynyl)-1H-indole-2,3-dione] |  |  |  |  | -4.7 | -6 | 5.1 | 40.9 | 
11 | O=C1C(=O)N(CC#CCN2CCCC2)c2ccc(F)cc21 [Compound 3j, 5-Fluoro-1-(4-pyrrolidin-1-yl-but-2-ynyl)-1H-indole-2,3-dione] |  |  |  |  | 5 | 4.3 | -2.7 | 33.3 | 
12 | O=C1C(=O)N(CC#CCN2CCOCC2)c2ccc(F)cc21 [Compound 3k, 5-Fluoro-1-(4-morpholin-4-yl-but-2-ynyl)-1H-indole-2,3-dione] |  |  |  |  | 3.8 | 0.7 | 3.2 | 56.1 | 
13 | CCN(CC)CC#CCN1C(=O)C(=O)c2cc(F)ccc21 [Compound 3l, 1-(4-Diethylamino-but-2-ynyl)-5-fluoro-1H-indole-2,3-dione] |  |  |  |  | 11.6 | 14.5 | 7.9 | 18.2 | 
14 | Cc1ccc2c(c1)C(=O)C(=O)N2CC#CCN1CCCC1 [Compound 3n, 5-Methyl-1-(4-pyrrolidin-1-yl-but-2-ynyl)-1H-indole-2,3-dione] |  |  |  |  | 1.9 | 4.7 | 6.1 | 65.2 | 
15 | Cc1ccc2c(c1)C(=O)C(=O)N2CC#CCN1CCOCC1 [Compound 3o, 5-Methyl-1-(4-morpholin-4yl-but-2-ynyl)-1H-indole-2,3-dione] |  |  |  |  | 8 | 7.8 | 3.5 | 57.6 | 
16 | CCN(CC)CC#CCN1C(=O)C(=O)c2cc(C)ccc21 [Compound 3p, 1-(4-Diethylamino-but-2-ynyl)-5-methyl-1H-indole-2,3-dione] |  |  |  |  | 11.5 | 10.2 | 11.2 | 51.5 | 
17 | O=C1C(=O)N(CC#CCN2CCN(CC#CCN3C(=O)C(=O)c4ccccc43)CC2)c2ccccc21 [Compound 5a, Bis-{1-(yl-but-2-ynyl)-1H-indole-2,3-dione} piperazine] | 6.5 | 10.3 | 45.8 | 3.0 |  |  |  |  | cytotoxic
18 | O=C1C(=O)N(CC#CCN2CCN(CC#CCN3C(=O)C(=O)c4cc(Cl)ccc43)CC2)c2ccc(Cl)cc21 [Compound 5b, Bis-{5-chloro-1-(yl-but-2-ynyl)-1H-indole-2,3-dione} piperazine] | 24.4 | 28.9 | 24.8 | 7.6 |  |  |  |  | 
19 | O=C1C(=O)N(CC#CCN2CCN(CC#CCN3C(=O)C(=O)c4cc(F)ccc43)CC2)c2ccc(F)cc21 [Compound 5c, Bis-{5-fluoro-1-(yl-but-2-ynyl)-1H-indole-2,3-dione} piperazine] | −0.6 | −3.6 | 7.4 | 9.1 |  |  |  |  | 
20 | Cc1ccc2c(c1)C(=O)C(=O)N2CC#CCN1CCN(CC#CCN2C(=O)C(=O)c3cc(C)ccc32)CC1 [Compound 5d, Bis-{5-methyl-1-(yl-but-2-ynyl)-1H-indole-2,3-dione} piperazine] | −1.0 | 6.7 | 7.1 | 71.2 |  |  |  |  | 
21 | O=C1C(=O)N(CC#CCN2CCN(c3ccnc4cc(Cl)ccc34)CC2)c2ccccc21 [Compound 7a, 1-{4-[4-(7-Chloro-quinolin-4-yl)-piperazin-1-yl]-but-2-ynyl}-1H-indole-2,3-dione] |  |  |  |  | 9 | 10.1 | -3.2 | 98.5 | no cytotoxicity; also recorded: minimal toxicity
22 | O=C1C(=O)N(CC#CCN2CCN(c3ccnc4cc(Cl)ccc34)CC2)c2ccc(F)cc21 [Compound 7b, 1-{4-[4-(7-Chloro-quinolin-4-yl)-piperazin-1-yl]-but-2-ynyl}-5-fluoro-1H-indole-2,3-dione] |  |  |  |  | 2.1 | 5 | 3 | 100 | no cytotoxicity
23 | O=C1C(=O)N(CC#CCN2CCN(c3ccnc4cc(Cl)ccc34)CC2)c2ccc(Cl)cc21 [Compound 7c, 5-Chloro-1-{4-[4-(7-chloro-quinolin-4-yl)-piperazin-1-yl]-but-2-ynyl}-1H-indole-2,3-dione] |  |  |  |  | 6.1 | 1.2 | 1.4 | 100 | no cytotoxicity; also recorded: minimal toxicity
24 | Cc1ccc2c(c1)C(=O)C(=O)N2CC#CCN1CCN(c2ccnc3cc(Cl)ccc23)CC1 [Compound 7d, 1-{4-[4-(7-Chloro-quinolin-4-yl)-piperazin-1-yl]-but-2-ynyl}-5-methyl-1H-indole-2,3-dione] |  |  |  |  | 1.3 | 8.1 | 8.2 | 59.1 | no cytotoxicity; also recorded: minimal toxicity
25 | O=C1C(=O)N(CC#CCN2CCN(c3ccnc4cc(Cl)ccc34)CC2)c2ccc([N+](=O)[O-])cc21 [Compound 7e, 1-{4-[4-(7-Chloro-quinolin-4-yl)-piperazin-1-yl]-but-2-ynyl}-5-nitro-1H-indole-2,3-dione] |  |  |  |  | 0.5 | 3.2 | 4.8 | 60.6 | 
26 | CS(=O)(=O)N1CCN(Cc2cc3nc(-c4cccc5[nH]ncc45)nc(N4CCOCC4)c3s2)CC1 [GDC-0941, reference compound] |  |  |  |  | 30.2 | 56.8 | 72.2 |  | 
